# STAT1 inh = STAT1 signaling inhibition. 200,000 tested, 0.35% active. inhibition, % at 5.5 µM. NIH 3T3 STAT1-luciferase reporter, IFN-gamma, luminescence. AID 920;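 active means inhibition above a set limit, the mean inhibition across all tested compounds plus 3 SD, cut at about 34% in these data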;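 further: 0% = IFN-gamma with DMSO and 100% = IFN-gamma with 300 µM nifuroxazide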
# Platelet DG rel = platelet dense granule release activity | 300,000 tested, 0.22% active | human platelet-rich plasma, SFLLRN dense granule ATP release, luminescence | inhibition, %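 (compounds screened at 7.5 µM in platelet-rich plasma)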;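 active means mean replicate score, as percent of positive control, at or above 50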
# Lipid droplet = hepatic lipid droplet formation modulation; 240,000 tested, 0.4% active; AML12 mouse hepatocytes, oleate lipid droplets, BODIPY imaging; inhibition, % at 6.5 µM;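 active means lipid droplet intensity inhibited by at least 50%, with more than 500 cells counted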
#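 Assay system: AML12 mouse liver cells | Compound dosing: One dose, 6.5 µM compound | Read-out basis: Droplet intensity reduction, % inhibition | Measured by: Fluorescence imaging, 20x objective, two fields per well | Schedule: Overnight treatment with compound plus oleate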
# TAG inh = triacylglycerol accumulation inhibition. H9c2 cells, Nile Red lipid (TAG) fluorescence; cells loaded with 200 µM oleic acid. inhibition, % at 12.5 µM. 230,000 tested, 0.66% active. AID 651582;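 active means pattern-corrected inhibition of lipid staining of at least 50% with the nuclear-stain viability signal not falling by more than 50%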;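 further: 0% = DMSO wells and 100% = triacsin C control wells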
# STAT3 blocker = STAT3 signaling inhibition; U3A cells, IL-6 STAT3-luciferase reporter, luminescence; host cell line lacks STAT1; inhibition, % at 5.5 µM; 190,000 tested, 0.89% active; AID 862;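 active means inhibition above the mean inhibition across all screened compounds plus 3 SD, cut at about 44% in these data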;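 further: 0% = DMSO only wells and 100% = 100 µM nifuroxazide control wells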
# PPC-1+TRAIL kill = compounds killing PPC-1 cancer cells with TRAIL present (potentiator screen, no TRAIL-free arm) | PPC-1 cells + TRAIL, ATPLite viability luminescence | cell killing (% activity), % at 4 µM or 5 µM | 220,000 tested, 0.41% active;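 active means cell killing above 50% in the first pass at 4 µM, then a duplicate retest at 5 µM averaging 50% or more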;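 further: plate controls were cells with TRAIL plus DMSO for no effect and medium-only wells lacking cells for full effect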
# Active calls of the source: *; i = inactive; · = not tested or not shown. Most compounds without a hit are left out; they make up all but 1.5% or so of the library.
SMILES,STAT1 inh,Platelet DG rel,Lipid droplet,TAG inh,STAT3 blocker,PPC-1+TRAIL kill
COc1cc(OC)c(NC(=O)c2cc(S(=O)(=O)N3CCOCC3)cn2C)cc1Cl,·,69*,-7,11,·,·
CCNC(=O)C1(C)CCN(C(=O)c2cccc(C#N)c2)C1 (stereo unspecified),·,·,·,-7,·,·
Oc1c(CN2CCOCC2)cc(COCc2ccccc2)c2cccnc12,-21,-27,-4,·,4,55*
COc1ccc(N2CCN(CCCNC(=O)C3CCC(CNc4nc(=S)[nH]c5ccccc45)CC3)CC2)cc1 (stereo unspecified),23,6,19,-2,24,-2
O=C(/C=C/c1ccccc1)Nc1cccc(C(=O)NC2CC2)c1,·,·,·,-1,·,·
N#Cc1ccc(C23CC4(C2)[C@H](CN(P(=O)(c2ccccc2)c2ccccc2)[C@@H]4c2ccccc2)C3c2ccc(Cl)nc2)cc1 (stereo partly specified),·,-2,34,51*,·,-3
CC1(C(=O)O)CCN1C(=O)c1cccc(OC(F)(F)F)c1 (stereo unspecified),·,·,·,-11,·,·
O=c1c(Cl)c(Cl)cnn1-c1ccccc1,-1,-4,-20,72*,15,28
Cc1cc(C)nc(SCC(=O)Nc2ccnc3ccccc23)n1,36*,4,-8,-42,86*,10
CCOCCCNc1nc2c(C)cccn2c(=O)c1/C=C1\SC(=S)N(C(C)CC)C1=O (stereo unspecified),·,13,86*,i,·,26
O=[N+]([O-])c1c(Nc2ccc(O)cc2)cc(Cl)c2nonc12,·,56*,·,·,·,·
CCc1nnc(NS(=O)(=O)c2ccc(NC(=O)c3cccc([N+](=O)[O-])c3)cc2)s1,·,2,-1,·,·,·
CCCc1nc2c(=O)n(C)c(=O)nc-2n(C)n1,93*,·,-15,80,94*,43
COc1ccc(NC(=O)N2CCc3ccccc32)cc1,-18,53*,-14,-18,43,14
CCOC(=O)C(NC(=O)c1cccc(Cl)c1)(OCc1ccccc1)C(F)(F)F (stereo unspecified),-5,10,71*,·,-12,9
COC(=O)CCn1nnc(-c2ccc(C(C)C)cc2)n1,48*,-4,0,-10,84*,19
COc1cccc(CNC(=O)c2cc(S(=O)(=O)N3CCCC3)cn2C)c1,·,57*,-20,-17,·,·
COc1ccc(CCNC(=O)c2ccc3c(c2)SC2=NS(=O)(=O)CCN23)cc1,·,77*,0,-4,·,24
CN(C)c1ccc(/C=N/Nc2nncc3ccccc23)cc1,·,54*,7,-5,·,·
COc1ccccc1N(/N=C1\Sc2ccccc2C1=O)C(C)=O,·,-9,6,69*,·,48
O=C(Nc1nc(-c2ccccn2)cs1)c1cccc(-n2cnnn2)c1,·,0,5,73*,·,40
CC(=O)NC(c1cc(Cl)c2cccnc2c1O)C1CC1 (stereo unspecified),·,·,·,50*,·,·
O=C1CN(C(=O)CSc2ccccn2)c2ccccc2N1,·,·,·,-7,·,·
COc1ccc(N2CCN(C(=O)C(Cc3ccccc3)n3cccc3)CC2)cc1 (stereo unspecified),3,28,·,-1,14,82*
CCCCCC(O)(c1ccc(OC)cc1)C(CN1CCOCC1)c1ccccc1 (stereo unspecified),·,6,30,·,·,·
SMILES,STAT1 inh,Platelet DG rel,Lipid droplet,TAG inh,STAT3 blocker,PPC-1+TRAIL kill
CC(C1SC(=S)NC1=O)C1SC(=S)NC1=O (stereo unspecified),·,·,·,2,·,·
Cc1ccc(C)c(C(=O)CSc2nnnn2C(C)C)c1,-10,-8,-20,-8,16,6
Cc1ccc2nc(N(CCCN(C)C)C(=O)c3cc(-c4cccs4)nc4ccccc34)sc2c1,·,5,-5,54*,·,·
CCC(=O)Nc1nc(-c2ccc3c(c2)OCCO3)cs1,-58,10,-8,3,1,26
COc1ccc(-c2nsc3c(N4CCN(S(=O)(=O)c5ccccc5)CC4)ncnc23)cc1,·,·,·,·,·,-8
O=C(CN1CCC(c2nc3ccccc3s2)CC1)N1CCCCC1,0,0,1,-3,4,0
COc1cc(N/N=C/c2ccccc2O)ncn1,-9,-3,15,·,19,13
O=C(O)c1cc(N/N=C/C(Cl)=C/c2ccccc2)ccc1Cl,59*,1,14,-6,51*,16
Cc1nonc1C(=O)N/N=C/c1ccc(O)cc1O,-9,96*,13,-2,17,·
COc1cc(OC)cc(-c2cc3nc(C)c(CCC(=O)NC(C)CCc4ccco4)c(C)n3n2)c1 (stereo unspecified),-1,4,13,17,4,-15
CS(=O)(=O)c1ccc(C(=O)OCC(=O)N2CCN(CCC3CCCCC3)CC2)cc1[N+](=O)[O-],·,·,·,4,·,·

# From PubChem
